Laboratory results published in ChEMBL document CHEMBL3632581, “Dimers of Melampomagnolide B Exhibit Potent Anticancer Activity against Hematological and Solid Tumor Cells” (J Med Chem, 2015).

Key:
Assay type in all cases: functional
[1] = Cytotoxicity against human EKVX cells after 48 hrs by SRB assay; conditions: for CC50: read-out: LC50 (the source's name)
How it was run: (§1)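 NCI-60 five-dose screen at 10−8 to 10−4 M. Cells were plated at 5,000–40,000/well in RPMI 1640 with 5% FBS and 2 mM L-glutamine, then preincubated 24 h, and time-zero plates were TCA-fixed. Compound was added from DMSO stocks and exposed 48 h at 37 °C. Cells were TCA-fixed, SRB-stained, and read at 515 nm. LC50 is the concentration halving the cell population through cell death.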

SNB-19 = assay: Cytotoxicity against human SNB19 cells after 48 hrs by SRB assay; conditions: SNB-19, 48 h; how it was run: as §1
[2] = Cytotoxicity against rat 9LSF cells at 10 uM after 48 hrs by colony formation assay relative to DMAPT
How it was run: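 9L-SF rat gliosarcoma cells in DMEM/F12 with 10% iron-supplemented calf serum were treated at 50% confluence for 48 h (0.3-20 μM; DMSO <0.1%, DMAPT in saline). Cells were rinsed, trypsinized, counted and seeded for colonies, with irradiated feeders when seeding was below 2,000 cells/cm2. Survival was normalized to control plating efficiency and compared with DMAPT at 10 μM. Treatments in triplicate.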

Row | SMILES | GI50 [1] [µM] | CC50 [1] [µM] | GI50 (SNB-19) [µM] | CC50 (SNB-19; read-out: LC50 (the source's name)) [µM] | fold change (FC) [2]
1 | C=C1C(=O)O[C@H]2[C@H]1CC/C(COC(=O)NCCCCNC(=O)OC/C1=C/CC[C@@]3(C)O[C@H]3[C@H]3OC(=O)C(=C)[C@@H]3CC1)=C\CC[C@@]1(C)O[C@@H]21 | 3.69 | 37.3 |  |  | 
2 | C=C1C(=O)O[C@H]2[C@H]1CC/C(COC(=O)NCCCCCNC(=O)OC/C1=C/CC[C@@]3(C)O[C@H]3[C@H]3OC(=O)C(=C)[C@@H]3CC1)=C\CC[C@@]1(C)O[C@@H]21 |  |  | 3.97 | 92.5 | 
3 | C=C1C(=O)O[C@H]2[C@H]1CC/C(COC(=O)NCCCCCCCCNC(=O)OC/C1=C/CC[C@@]3(C)O[C@H]3[C@H]3OC(=O)C(=C)[C@@H]3CC1)=C\CC[C@@]1(C)O[C@@H]21 | 1.19 | 4.99 |  |  | 303
